Columns and labels:
H9 = assay: Evaluated in vitro for the concentration required to produce 50% inhibition of proliferation of H9 lymphocytes; assay type: functional, cell-based; conditions: Homo sapiens
How it was run: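 H9 lymphoblastoid cells grown in RPMI 1640 with 15% FBS, penicillin/streptomycin and 2 mM L-glutamine at 37 °C under 5% CO2. Viability read by trypan blue dye exclusion. IC50 taken as the concentration giving 50% inhibition of proliferation.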

[1] = Evaluated for Partition coefficient in n-octanol and phosphate buffer pH 7.4; assay type: physicochemical; conditions: octanol/water
How it was run: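 Ester solutions in n-octanol equilibrated with phosphate buffer (0.2 M, pH 7.4) at room temperature. Partition coefficient derived from the distribution between the two phases.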

[2] = In vitro time required for 50% hydrolysis at 37 degree Celsius upon incubation in human plasma; assay type: functional, cell-free
How it was run: (§1)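 Ester (10 mg/mL DMSO stock, diluted 1:100) incubated at 37 °C in human plasma or in rat hepatic microsomes (15.5 mg protein/mL solution). Samples taken over 0–4 h and quenched in ice-cold methanol. Remaining ester quantified by reverse-phase HPLC. t1/2 = time to 50% hydrolysis.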

[3] = tested on: Human immunodeficiency virus 1; assay: Evaluated in vitro for the concentration required to produce 50% inhibition of replication of HIV-1; assay type: functional, organism-based
[4] = In vitro time required for 50% hydrolysis at 37 degree Celsius upon incubation in rat hepatic microsomes; assay type: functional; conditions: Liver; how it was run: as §1

| SMILES | IC50 (H9) [µM] | PC [1] | T1/2 [2] [min] | IC50 [3] [µM] | T1/2 [4] [min] |
| --- | --- | --- | --- | --- | --- |
| Cc1cn([C@H]2C[C@H](N=[N+]=[N-])[C@@H](COC(=O)C3=CN(C)C=CC3)O2)c(=O)[nH]c1=O | 336 | 7.2 | > 240 | 0.05 | 110 |
| CC1=C(/C=C/C(C)=C/C=C/C(C)=C/C(=O)OC[C@H]2O[C@@H](n3cc(C)c(=O)[nH]c3=O)C[C@@H]2N=[N+]=[N-])C(C)(C)CCC1 | 25 | 17.9 | 120 | 0.2 | 60 |
| Cc1cn([C@H]2C[C@H](N=[N+]=[N-])[C@@H](CO)O2)c(=O)[nH]c1=O [ZIDOVUDINE] | 150 | 1.2 | – | 0.12 | – |
| Cc1cn([C@H]2C[C@H](N=[N+]=[N-])[C@@H](COC(=O)C(N)CCCCN)O2)c(=O)[nH]c1=O.O=C(O)C(F)(F)F (stereo partly drawn) | 300 | 0.01 | 30 | – | 14 |
| Cc1cn([C@H]2C[C@H](N=[N+]=[N-])[C@@H](COC(=O)C(N)Cc3ccc(O)cc3)O2)c(=O)[nH]c1=O.O=C(O)C(F)(F)F (stereo partly drawn) | 300 | 0.94 | 60 | 0.11 | 5 |
| Cc1cn([C@H]2C[C@H](N=[N+]=[N-])[C@@H](COC(=O)C(N)Cc3ccccc3)O2)c(=O)[nH]c1=O.O=C(O)C(F)(F)F (stereo partly drawn) | 350 | 3.3 | 20 | 0.11 | 30 |
| CCC(C)C(N)C(=O)OC[C@H]1O[C@@H](n2cc(C)c(=O)[nH]c2=O)C[C@@H]1N=[N+]=[N-].O=C(O)C(F)(F)F (stereo partly drawn) | 250 | 10.3 | > 240 | 0.1 | 19 |
| Cc1cn([C@H]2C[C@H](N=[N+]=[N-])[C@@H](COC(=O)c3cccnc3)O2)c(=O)[nH]c1=O | – | 1.6 | 10 | – | 30 |
| Cc1cn([C@H]2C[C@H](N=[N+]=[N-])[C@@H](COC(=O)CN3CCOCC3)O2)c(=O)[nH]c1=O | 320 | 2.2 | 12 | – | 28 |
| Cc1cn(C2CC(N=[N+]=[N-])C(COC(=O)CCC(N)C(=O)O)O2)c(=O)[nH]c1=O (stereo not drawn) | 320 | 0.12 | 70 | – | 30 |

Reference: ChEMBL document CHEMBL1124778, “Synthesis and biological evaluation of prodrugs of zidovudine” (J Med Chem, 1990)
